According to ChEMBL document CHEMBL2440116, “Structure-activity relationships of 2-aminothiazoles effective against Mycobacterium tuberculosis” (Bioorg Med Chem, 2013):
In brackets after ≈: the same amount, converted by molar mass.

Columns and labels:
[1] = system: Mycobacterium tuberculosis; assay: Antitubercular activity against Mycobacterium tuberculosis H37Rv in Middlebrook 7H9 broth with butyrate after 7 to 14 days by broth microdilution method; format: functional
[2] = system: Mycobacterium tuberculosis; assay: Antitubercular activity against Mycobacterium tuberculosis H37Rv in Middlebrook 7H9 broth with glucose after 7 to 14 days by broth microdilution method; format: functional
Method in brief: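 Broth microdilution of H37Rv in 7H9 with 0.8 g/L NaCl, 5 g/L BSA fraction V, 4 g/L glucose and 0.05% Tyloxapol. Run in quadruplicate from DMSO stocks with DMSO controls; isoniazid positive control.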

[3] = system: Mycobacterium tuberculosis; assay: Antitubercular activity against Mycobacterium tuberculosis H37Rv in GAST media with glycerol and alanine after 7 to 14 days by broth microdilution method; format: functional
Vero = assay: Cytotoxicity against african green monkey Vero cells after 72 hrs by MTT assay; format: cell-based; conditions: Chlorocebus sabaeus
Method in brief: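 Vero (CCL-81) cells in MEM with 10% FBS, penicillin-streptomycin and Glutamax, seeded at 3.0×10⁴ per well and left to adhere overnight. Compounds added from DMSO at final 100–0.16 μM, triplicate, for 72 h at 37 °C, 4.5% CO2. Then MTT 1.0 mg/mL in phenol-red-free RPMI for 3 h, formazan dissolved in isopropanol, A570 minus A690. Viability taken relative to DMSO control; EC50 from dose-response curves.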

[4] = Therapeutic index, ratio of EC50 for african green monkey Vero cells to MIC for Mycobacterium tuberculosis H37Rv; format: cell-based; conditions: read-out: TI

Compound | MIC99 [1] [µM] | MIC99 [2] [µM] | MIC99 [3] [µM] | EC50 (Vero) [nM] | selectivity ratio [4]
c1ccc(Nc2nc(-c3ccccn3)cs2)nc1 | 0.39 (≈ 0.0992 µg/mL) | 0.78 (≈ 0.198 µg/mL) | 0.39 (≈ 0.0992 µg/mL) | – | –
COc1ccc(Nc2nc(-c3ccccn3)cs2)c(OC)c1 | 6.3 (≈ 1.97 µg/mL) | 6.3 (≈ 1.97 µg/mL) | > 12.5 | – | –
O=C(Nc1nc(-c2ccccn2)cs1)c1ccsc1 | 3.1 (≈ 0.891 µg/mL) | 1.6 (≈ 0.46 µg/mL) | 0.78 (≈ 0.224 µg/mL) | – | –
CN(C(=O)c1ccccc1)c1nc(-c2ccccn2)cs1 | – | > 25 | ≥ 25 | – | –
O=C(Nc1nnc(-c2ccccn2)o1)c1ccccc1F | – | 12.5 (≈ 3.55 µg/mL) | 6.25 (≈ 1.78 µg/mL) | – | –
O=C(Nc1nc(-c2ccccn2)cs1)c1cccnc1 | 3.1 (≈ 0.875 µg/mL) | 6.3 (≈ 1.78 µg/mL) | > 12.5 | – | –
Clc1ccc(Nc2nc(-c3ccccn3)cs2)nc1 | 1.6 (≈ 0.462 µg/mL) | 1.6 (≈ 0.462 µg/mL) | 0.39 (≈ 0.113 µg/mL) | – | –
O=C(Nc1nnc(-c2ccccn2)s1)c1ccccc1F | – | > 6.25 | > 6.25 | – | –
O=C(Nc1nc(-c2ccccn2)cs1)c1ccc(F)cc1 | 0.19 (≈ 0.0569 µg/mL) | 0.39 (≈ 0.117 µg/mL) | 0.098 (≈ 0.0293 µg/mL) | 2500 | –
O=C(Nc1nc(-c2ccccn2)cs1)c1ccccc1Cl | 0.19 (≈ 0.06 µg/mL) | 0.39 (≈ 0.123 µg/mL) | – | 2000 | 1
Cc1cccc(Nc2nc(-c3ccccn3)cs2)c1C | 12.5 (≈ 3.52 µg/mL) | 12.5 (≈ 3.52 µg/mL) | 3.1 (≈ 0.872 µg/mL) | – | –
FC(F)(F)c1cccc(Nc2nc(-c3ccccn3)cs2)c1 | 25 (≈ 8.03 µg/mL) | 25 (≈ 8.03 µg/mL) | > 12.5 | – | –
Fc1ccccc1Nc1nc(-c2ccccn2)cs1 | 25 (≈ 6.78 µg/mL) | 50 (≈ 13.6 µg/mL) | > 12.5 | – | –
O=C(Nc1nc(-c2ccccn2)cs1)c1cscn1 | > 50 | > 50 | > 50 | – | –
O=C(Nc1nc(-c2cscn2)cs1)c1ccccc1 | – | > 25 | ≥ 25 | – | –
O=C(Nc1nc(-c2ccccn2)cs1)c1ccccc1O | 1.6 (≈ 0.476 µg/mL) | 1.6 (≈ 0.476 µg/mL) | 0.19 (≈ 0.0565 µg/mL) | – | –
FC(F)(F)c1ccccc1Nc1nc(-c2ccccn2)cs1 | 6.3 (≈ 2.02 µg/mL) | 12 (≈ 3.86 µg/mL) | 6.3 (≈ 2.02 µg/mL) | – | –
O=C(Nc1nc(-c2ccccn2)cs1)c1ccc(F)cc1F | – | 0.39 (≈ 0.124 µg/mL) | 0.19 (≈ 0.0603 µg/mL) | 7300 | 9
O=C(Nc1nc(-c2cnccn2)cs1)c1ccccc1 | – | > 25 | > 25 | – | –
Oc1ccccc1Nc1nc(-c2ccccn2)cs1 | 25 (≈ 6.73 µg/mL) | 50 (≈ 13.5 µg/mL) | > 12.5 | – | –

Compound | MIC99 [1] [µM] | MIC99 [2] [µM] | MIC99 [3] [µM] | EC50 (Vero) [nM] | selectivity ratio [4]
O=C(Nc1nc(-c2ccccn2)cs1)c1ccc(F)c(F)c1 | 3.1 (≈ 0.984 µg/mL) | 1.6 (≈ 0.508 µg/mL) | 0.39 (≈ 0.124 µg/mL) | – | –
O=C(Nc1nc(-c2ccccn2)cs1)c1ccccc1Br | – | 0.39 (≈ 0.14 µg/mL) | 0.098 (≈ 0.0353 µg/mL) | 3500 | –
CCCCCCCCCC(=O)Nc1nc(-c2ccccn2)cs1 | 3.1 (≈ 1.03 µg/mL) | 6.3 (≈ 2.09 µg/mL) | 1.6 (≈ 0.53 µg/mL) | – | –
Cc1ccc(Nc2nc(-c3ccccn3)cs2)cc1 | 12.5 (≈ 3.34 µg/mL) | 12.5 (≈ 3.34 µg/mL) | 6.3 (≈ 1.68 µg/mL) | – | –
Cc1cccc(C)c1Nc1nc(-c2ccccn2)cs1 | 12.5 (≈ 3.52 µg/mL) | 12.5 (≈ 3.52 µg/mL) | 3.1 (≈ 0.872 µg/mL) | – | –
c1ccc(Nc2nc(-c3ccccn3)cs2)cc1 | 12.5 (≈ 3.17 µg/mL) | 25 (≈ 6.33 µg/mL) | 12.5 (≈ 3.17 µg/mL) | – | –
O=C(Nc1nc(-c2ccccn2)cs1)c1ccncc1 | 3.1 (≈ 0.875 µg/mL) | 1.6 (≈ 0.452 µg/mL) | 0.78 (≈ 0.22 µg/mL) | – | –
O=C(Nc1ccccc1)c1nc(-c2ccccn2)cs1 | – | > 25 | > 25 | – | –
O=C(Nc1nc(-c2ccccn2)cs1)c1ccco1 | 6.3 (≈ 1.71 µg/mL) | 3.1 (≈ 0.841 µg/mL) | 1.6 (≈ 0.434 µg/mL) | – | –
O=C(Nc1nc(-c2ccccn2)cs1)C1CCC1 | 6.3 (≈ 1.63 µg/mL) | 12.5 (≈ 3.24 µg/mL) | 6.3 (≈ 1.63 µg/mL) | – | –
Cc1ccccc1Nc1nc(-c2ccccn2)cs1 | 12.5 (≈ 3.34 µg/mL) | 12.5 (≈ 3.34 µg/mL) | 3.1 (≈ 0.829 µg/mL) | – | –
CCCCCCCC(=O)Nc1nc(-c2ccccn2)cs1 | 6.3 (≈ 1.91 µg/mL) | 6.3 (≈ 1.91 µg/mL) | 0.78 (≈ 0.237 µg/mL) | – | –
O=C(Nc1nc(-c2ccccn2)c[nH]1)c1ccccc1 | – | 25 (≈ 6.61 µg/mL) | 3.13 (≈ 0.827 µg/mL) | – | –
COc1cccc(C(=O)Nc2nc(-c3ccccn3)cs2)c1 | – | 0.19 (≈ 0.0592 µg/mL) | 0.098 (≈ 0.0305 µg/mL) | 2800 | 7
O=C(Nc1nc(-c2ccccn2)cs1)c1cccc([N+](=O)[O-])c1 | – | 1.6 (≈ 0.522 µg/mL) | 0.78 (≈ 0.255 µg/mL) | – | –
Cc1cccc(Nc2nc(-c3ccccn3)cs2)c1 | 12.5 (≈ 3.34 µg/mL) | 25 (≈ 6.68 µg/mL) | 6.3 (≈ 1.68 µg/mL) | – | –
FC(F)(F)c1ccc(Nc2nc(-c3ccccn3)cs2)cc1 | 12.5 (≈ 4.02 µg/mL) | 25 (≈ 8.03 µg/mL) | ≥ 12.5 | – | –
O=C(Nc1nc(-c2ccccn2)cs1)c1cccnc1Cl | – | 0.39 (≈ 0.124 µg/mL) | 0.19 (≈ 0.0602 µg/mL) | 1900 | 2
O=C(Nc1nc(-c2ccccn2)cs1)C1CCCCC1 | 3.1 (≈ 0.891 µg/mL) | 6.3 (≈ 1.81 µg/mL) | 1.6 (≈ 0.46 µg/mL) | – | –
O=C(Nc1cc(-c2ccccn2)cs1)c1ccccc1 | – | > 25 | 12.5 (≈ 3.5 µg/mL) | – | –

Compound | MIC99 [1] [µM] | MIC99 [2] [µM] | MIC99 [3] [µM] | EC50 (Vero) [nM] | selectivity ratio [4]
O=C(Nc1nc(-c2ccccn2)cs1)C1CCCC1 | 3.1 (≈ 0.847 µg/mL) | 12.5 (≈ 3.42 µg/mL) | – | – | –
CC1CC1C(=O)Nc1nc(-c2ccccn2)cs1 (stereo not given) | > 50 | 6.3 (≈ 1.63 µg/mL) | – | – | –
COc1ccc(OC)c(Nc2nc(-c3ccccn3)cs2)c1 | > 50 | > 50 | > 12.5 | – | –
O=C(Nc1nc(-c2ccccc2)cs1)c1ccccc1 | – | > 25 | ≥ 25 | – | –
O=C(Nc1nc(-c2ccccn2)cs1)c1ccccc1F | 0.39 (≈ 0.117 µg/mL) | 1.6 (≈ 0.479 µg/mL) | 1.6 (≈ 0.479 µg/mL) | – | –
O=C(Nc1nc(-c2ccccn2)cs1)c1ccoc1 | 6.3 (≈ 1.71 µg/mL) | 3.1 (≈ 0.841 µg/mL) | – | – | –
Fc1cccc(Nc2nc(-c3ccccn3)cs2)c1 | 25 (≈ 6.78 µg/mL) | 25 (≈ 6.78 µg/mL) | > 12.5 | – | –
O=C(Nc1nc(-c2ccccn2)cs1)c1ccc(Cl)cc1 | 0.78 (≈ 0.246 µg/mL) | 1.6 (≈ 0.505 µg/mL) | 0.39 (≈ 0.123 µg/mL) | – | –
CC(=O)c1ccc(C(=O)Nc2nc(-c3ccccn3)cs2)cc1 | 0.19 (≈ 0.0614 µg/mL) | 0.39 (≈ 0.126 µg/mL) | – | 10500 | –
O=C(Nc1nc(-c2ccccn2)cs1)c1c(F)cccc1Cl | 0.39 (≈ 0.13 µg/mL) | 0.78 (≈ 0.26 µg/mL) | 0.19 (≈ 0.0634 µg/mL) | 1300 | –
Cc1cccc(Nc2nc(-c3ccccn3)cs2)n1 | 3.1 (≈ 0.832 µg/mL) | 6.3 (≈ 1.69 µg/mL) | 0.78 (≈ 0.209 µg/mL) | – | –
O=C(Nc1nc(-c2ccccn2)cs1)C1CC1 | 12.5 (≈ 3.07 µg/mL) | 12 (≈ 2.94 µg/mL) | 6.3 (≈ 1.55 µg/mL) | – | –
O=C(Nc1nc(-c2ccccn2)co1)c1ccccc1 | – | 25 (≈ 6.63 µg/mL) | 25 (≈ 6.63 µg/mL) | – | –
O=C(Nc1nc(-c2ccccn2)cs1)c1cccs1 | – | 1.6 (≈ 0.46 µg/mL) | – | – | –
Cc1ccc(Nc2nc(-c3ccccn3)cs2)c(C)c1 | 12.5 (≈ 3.52 µg/mL) | 12.5 (≈ 3.52 µg/mL) | 6.3 (≈ 1.77 µg/mL) | – | –
CCCCCC(=O)Nc1nc(-c2ccccn2)cs1 | 3.1 (≈ 0.854 µg/mL) | 6.3 (≈ 1.73 µg/mL) | 3.1 (≈ 0.854 µg/mL) | – | –
CCCC(=O)Nc1nc(-c2ccccn2)cs1 | 25 (≈ 6.18 µg/mL) | 12 (≈ 2.97 µg/mL) | 12.5 (≈ 3.09 µg/mL) | – | –
O=C(Nc1nc(-c2ccccn2)cs1)c1ccccc1[N+](=O)[O-] | – | 1.6 (≈ 0.522 µg/mL) | 0.78 (≈ 0.255 µg/mL) | – | –
Fc1ccc(Nc2nc(-c3ccccn3)cs2)cc1 | 25 (≈ 6.78 µg/mL) | 25 (≈ 6.78 µg/mL) | 12.5 (≈ 3.39 µg/mL) | – | –
O=C(Nc1nc(-c2ccccn2)cs1)c1ccc(OCc2ccccc2)cc1 | – | 0.19 (≈ 0.0736 µg/mL) | 0.098 (≈ 0.038 µg/mL) | 2300 | 6
